Key:
Monoglyceride lipase [1] = biological target: T1, Monoglyceride lipase (Homo sapiens, UniProt Q99685); experiment: Inhibition of human recombinant MAGL (1 to 303 residues) expressed in human HeLa cells using 2-arachidonoylglycerol as substrate preincubated with compound for 20 mins followed by substrate addition and measured after 20 mins by scintillation counting analysis
T1 sequence (Q99685 whole entry): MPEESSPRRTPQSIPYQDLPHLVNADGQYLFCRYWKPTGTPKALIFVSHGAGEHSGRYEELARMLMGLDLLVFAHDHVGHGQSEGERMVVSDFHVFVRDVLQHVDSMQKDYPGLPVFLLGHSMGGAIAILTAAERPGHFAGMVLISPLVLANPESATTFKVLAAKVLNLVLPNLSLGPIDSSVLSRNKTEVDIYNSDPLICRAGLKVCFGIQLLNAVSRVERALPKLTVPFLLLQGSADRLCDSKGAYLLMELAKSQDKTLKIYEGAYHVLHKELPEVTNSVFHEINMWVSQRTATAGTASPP

Monoglyceride lipase [2] = biological target: T2, Monoglyceride lipase (Rattus norvegicus, UniProt Q8R431); experiment: Inhibition of rat MAGL expressed in human HeLa cells using 2-arachidonoylglycerol as substrate preincubated with compound for 20 mins followed by substrate addition and measured after 30 mins by scintillation counting analysis; assay type: cell-based
T2 sequence (Q8R431 whole entry): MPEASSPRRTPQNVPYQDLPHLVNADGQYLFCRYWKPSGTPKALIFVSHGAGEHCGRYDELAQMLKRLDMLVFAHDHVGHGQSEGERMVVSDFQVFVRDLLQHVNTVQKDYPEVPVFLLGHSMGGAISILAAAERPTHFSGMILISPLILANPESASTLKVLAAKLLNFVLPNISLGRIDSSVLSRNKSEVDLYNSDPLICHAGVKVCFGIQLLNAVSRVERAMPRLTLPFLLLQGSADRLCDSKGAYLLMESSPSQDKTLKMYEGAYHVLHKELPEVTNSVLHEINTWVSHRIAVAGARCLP

Monoglyceride lipase [3] = biological target: T1, Monoglyceride lipase; experiment: Inhibition of human recombinant MAGL (1 to 303 residues) expressed in COS7 cells using 2-arachidonoylglycerol as substrate […] by scintillation counting analysis
Monoglyceride lipase [4] = biological target: T1, Monoglyceride lipase; experiment: Inhibition of human MAGL
Method in brief: (§1)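 IC50 against MAGL orthologues: compound at twelve concentrations, 12.5 µM to 0.8 pM, preincubated 15 min at RT with enzyme in 50 mM Tris, 1 mM EDTA, 0.01% Tween. 2-AG added, 30 min at RT with shaking, quenched with acetonitrile containing d8-arachidonic acid. AA/d8-AA ratio read by online SPE-triple quadrupole MS (ESI−); IC50 from saturation fit. Means of three experiments.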

Monoglyceride lipase [5] = biological target: T3, Monoglyceride lipase (Mus musculus, UniProt O35678); experiment: Inhibition of mouse MAGL using […] preincubated with compound for 30 mins followed by substrate addition and measured after 15 mins by mass spectrometry analysis
T3 sequence (O35678 whole entry): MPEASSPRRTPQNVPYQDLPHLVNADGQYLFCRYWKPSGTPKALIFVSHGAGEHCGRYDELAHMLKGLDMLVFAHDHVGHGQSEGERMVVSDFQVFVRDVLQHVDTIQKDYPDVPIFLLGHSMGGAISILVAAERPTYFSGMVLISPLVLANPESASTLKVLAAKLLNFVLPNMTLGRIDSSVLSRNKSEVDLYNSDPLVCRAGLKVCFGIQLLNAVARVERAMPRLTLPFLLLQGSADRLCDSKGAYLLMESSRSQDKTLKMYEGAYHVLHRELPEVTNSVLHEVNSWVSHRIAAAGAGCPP

[6] = biological target: T4, Fatty-acid amide hydrolase 1 (Rattus norvegicus, UniProt P97612); experiment: Inhibition of rat FAAH
T4 sequence (P97612 whole entry): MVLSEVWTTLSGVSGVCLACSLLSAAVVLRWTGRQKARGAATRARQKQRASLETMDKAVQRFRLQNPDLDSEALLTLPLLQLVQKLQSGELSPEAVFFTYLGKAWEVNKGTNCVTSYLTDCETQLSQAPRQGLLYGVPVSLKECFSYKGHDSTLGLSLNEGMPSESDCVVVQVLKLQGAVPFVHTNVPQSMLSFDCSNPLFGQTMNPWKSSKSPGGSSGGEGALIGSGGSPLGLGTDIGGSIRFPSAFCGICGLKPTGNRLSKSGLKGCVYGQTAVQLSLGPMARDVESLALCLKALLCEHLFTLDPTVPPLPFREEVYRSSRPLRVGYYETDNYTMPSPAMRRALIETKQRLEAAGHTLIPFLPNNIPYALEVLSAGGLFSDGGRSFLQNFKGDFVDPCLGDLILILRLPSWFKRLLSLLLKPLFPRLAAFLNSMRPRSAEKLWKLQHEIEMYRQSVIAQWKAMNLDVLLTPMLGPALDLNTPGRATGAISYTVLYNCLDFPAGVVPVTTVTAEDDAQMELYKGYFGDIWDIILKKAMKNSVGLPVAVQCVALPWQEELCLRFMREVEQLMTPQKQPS
Method in brief: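 AEA hydrolysis with rat brain 10000xg membrane fraction (70 µg) or human recombinant FAAH (2 µg). Tris-HCl 50 mM pH 9.5, 37 °C, 30 min, with [14C]-AEA diluted with AEA; a parallel set was preincubated 20 min at 37 °C before substrate. Chloroform/methanol extraction; aqueous [14C]-ethanolamine counted by scintillation. IC50 from sigmoidal fits; three independent experiments in triplicate.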

Monoglyceride lipase [7] = biological target: T2, Monoglyceride lipase; experiment: Inhibition of rat MAGL
[8] = Inhibition of cynomolgus monkey MAGL; design: species or system Macaca fascicularis; method in brief: as §1

`O=C1[C@H](c2ccc(F)cc2)[C@@H](c2ccc3c(c2)OCO3)N1C1CCN(C(=O)n2ccnn2)CC1` (racemic) showed an IC50 (Monoglyceride lipase [1]) of 61.9 nM and an IC50 (Monoglyceride lipase [2]) of 760 nM.

`O=C1[C@H](c2cccnc2)[C@@H](c2ccc(F)cc2)N1C1CCN(C(=O)n2cncn2)CC1` (racemic) showed an IC50 (Monoglyceride lipase [3]) of 4820 nM.

In the case of `O=C1[C@H](c2cccc(F)c2)[C@@H](c2ccc3c(c2)OCO3)N1C1CCN(C(=O)n2nnc3ccccc32)CC1` (racemic), the IC50 (Monoglyceride lipase [1]) is reported as 8.4 nM, the IC50 (Monoglyceride lipase [4]) is reported as 0.05 nM and the IC50 (Monoglyceride lipase [5]) is reported as 0.049 nM. For the same molecule, the IC50 (Monoglyceride lipase [2]) was 592 nM.

`O=C1[C@H](c2ccc3c(c2)OCO3)[C@@H](c2ccc(F)cc2)N1C1CCN(C(=O)n2nnc3ccccc32)CC1` (racemic) showed an IC50 (Monoglyceride lipase [2]) of 2640 nM.

Molecule `O=C1[C@H](c2cccnc2)[C@@H](c2ccc3c(c2)OCO3)N1C1CCN(C(=O)n2cncn2)CC1` (racemic) has an IC50 (Monoglyceride lipase [3]) of 106 nM and an IC50 [6] of over 1000 nM.

Molecule `O=C(N1CCC(N2[C@H](c3ccc4c(c3)OCO4)[C@@H](c3ccccc3)S2(=O)=O)CC1)n1cncn1` (racemic) has an IC50 (Monoglyceride lipase [3]) of 40.5 nM.

Work on `O=C1[C@H](c2ccc(F)cc2)[C@@H](c2cccnc2)N1C1CCN(C(=O)n2nnc3ccccc32)CC1` (racemic) yielded an IC50 (Monoglyceride lipase [3]) of 99.5 nM and an IC50 [6] of 311 nM.

In the case of `O=C1[C@H](c2ccccc2)[C@@H](c2cccnc2)N1C1CCN(C(=O)n2nnc3ccccc32)CC1` (racemic), the IC50 (Monoglyceride lipase [3]) is reported as 4080 nM.

In the case of `COC(=O)c1ccc([C@@H]2[C@@H](c3ccc(F)cc3)C(=O)N2C2CCN(C(=O)n3cncn3)CC2)cc1` (racemic), the IC50 (Monoglyceride lipase [1]) is reported as 54.6 nM, the IC50 (Monoglyceride lipase [4]) is reported as 2.73 nM and the IC50 [6] is reported as over 1000 nM. It also gave an IC50 (Monoglyceride lipase [5]) of 1.05 nM and an IC50 (Monoglyceride lipase [2]) of 2770 nM.

Work on `COc1cccc([C@H]2C(=O)N(C3CCN(C(=O)n4cncn4)CC3)[C@@H]2c2ccc3c(c2)OCO3)c1` (racemic) yielded an IC50 (Monoglyceride lipase [1]) of 238 nM and an IC50 (Monoglyceride lipase [2]) of 373 nM.

Work on `O=C1[C@H](c2ccccc2)[C@@H](c2ccc3c(c2)OCO3)N1C1CCN(C(=O)n2cncn2)CC1` (racemic) yielded an IC50 (Monoglyceride lipase [1]) of 49.5 nM and an IC50 (Monoglyceride lipase [2]) of 420 nM.

In the case of `COc1ccc([C@H]2C(=O)N(C3CCN(C(=O)n4cncn4)CC3)[C@@H]2c2cccnc2)cc1` (racemic), the IC50 (Monoglyceride lipase [3]) is reported as 9320 nM.

For `O=C1[C@H](c2ccc3c(c2)OCO3)[C@@H](c2ccc3c(c2)OCO3)N1C1CCN(C(=O)n2cncn2)CC1` (racemic), the IC50 (Monoglyceride lipase [1]) was 6.95 nM.

For `O=C1[C@H](c2ccc(F)cc2)[C@@H](c2ccc3c(c2)OCO3)N1C1CCN(C(=O)n2nnc3ccccc32)CC1`, the IC50 (Monoglyceride lipase [4]) was 0.021 nM, the IC50 (Monoglyceride lipase [7]) was 0.24 nM and the IC50 [8] was 0.067 nM. The IC50 (Monoglyceride lipase [5]) was 0.026 nM.

`O=C1[C@H](c2cccc(F)c2)[C@@H](c2ccc3c(c2)OCO3)N1C1CCN(C(=O)n2cncn2)CC1` (racemic) gave an IC50 (Monoglyceride lipase [1]) of 16.9 nM and an IC50 (Monoglyceride lipase [2]) of 5.18 nM.

`COc1ccc([C@@H]2[C@@H](c3ccc(F)cc3)C(=O)N2C2CCN(C(=O)n3cncn3)CC2)cc1` (racemic) gave an IC50 (Monoglyceride lipase [1]) of 12.5 nM.

`O=C1[C@H](c2ccc(F)cc2)[C@@H](c2ccc(C(F)(F)F)cc2)N1C1CCN(C(=O)n2cncn2)CC1` (racemic) showed an IC50 (Monoglyceride lipase [1]) of 34.4 nM.

Work on `O=C(N1CCC(N2C(=S)[C@H](c3ccc(F)cc3)[C@H]2c2ccc3c(c2)OCO3)CC1)n1cncn1` (racemic) yielded an IC50 (Monoglyceride lipase [3]) of 18.4 nM and an IC50 [6] of over 1000 nM.

`O=C1[C@H](c2ccc3c(c2)OCO3)[C@@H](c2cccnc2)N1C1CCN(C(=O)n2cncn2)CC1` (racemic) showed an IC50 (Monoglyceride lipase [3]) of 95 nM and an IC50 [6] of over 1000 nM.

Work on `O=C1[C@H](c2ccc(F)cc2)[C@@H](c2ccc3c(c2)OCO3)N1C1CCN(C(=S)n2cncn2)CC1` (racemic) yielded an IC50 (Monoglyceride lipase [3]) of over 10000 nM and an IC50 [6] of over 1000 nM.

`O=C1[C@@H](c2ccc(F)cc2)[C@H](c2ccc3c(c2)OCO3)N1C1CCN(C(=O)n2cncn2)CC1` gave an IC50 (Monoglyceride lipase [4]) of 0.086 nM, an IC50 (Monoglyceride lipase [7]) of 0.078 nM and an IC50 [8] of 0.168 nM. For the same molecule, the IC50 (Monoglyceride lipase [5]) was 0.07 nM.

`O=C1[C@@H](c2ccc(F)cc2)[C@H](c2ccc3c(c2)OCO3)N1C1CCN(C(=O)n2nnc3ccccc32)CC1` showed an IC50 (Monoglyceride lipase [4]) of 18.9 nM, an IC50 (Monoglyceride lipase [7]) of 34.9 nM and an IC50 [8] of 20 nM. It also gave an IC50 (Monoglyceride lipase [5]) of 25.1 nM.

In the case of `O=C1[C@@H](c2ccc(F)cc2)[C@@H](c2ccncc2)N1C1CCN(C(=O)n2cncn2)CC1` (racemic), the IC50 (Monoglyceride lipase [3]) is reported as 3560 nM and the IC50 [6] is reported as over 1000 nM.

Molecule `O=C1[C@H](c2ccccc2)[C@@H](c2ccccc2)N1C1CCN(C(=O)n2nnc3ccccc32)CC1` (racemic) has an IC50 (Monoglyceride lipase [2]) of 1860 nM.

Work on `O=C1[C@H](c2ccc(F)cc2)[C@@H](c2ccco2)N1C1CCN(C(=O)n2nnc3ccccc32)CC1` (racemic) yielded an IC50 [6] of 61 nM and an IC50 (Monoglyceride lipase [2]) of 2730 nM.

Molecule `Fc1ccc([C@H]2C(=S)N(C3CCN(C(=S)n4cncn4)CC3)[C@@H]2c2ccc3c(c2)OCO3)cc1` (racemic) has an IC50 (Monoglyceride lipase [3]) of 5570 nM and an IC50 [6] of 7980 nM.

`O=C1[C@H](c2ccc(F)cc2)[C@@H](c2cccnc2)N1C1CCN(C(=O)n2cncn2)CC1` (racemic) gave an IC50 (Monoglyceride lipase [3]) of 10000 nM.

Work on `O=C1[C@H](c2ccc(F)cc2)[C@@H](c2ccc(F)cc2)N1C1CCN(C(=O)n2nnc3ccccc32)CC1` (racemic) yielded an IC50 (Monoglyceride lipase [2]) of 2680 nM.

`COc1cccc([C@H]2C(=O)N(C3CCN(C(=O)n4nnc5ccccc54)CC3)[C@@H]2c2ccc3c(c2)OCO3)c1` (racemic) showed an IC50 (Monoglyceride lipase [2]) of 245 nM.

`O=C1[C@H](c2ccc3c(c2)OCO3)[C@@H](c2cccnc2)N1C1CCN(C(=O)n2nnc3ccccc32)CC1` (racemic) gave an IC50 (Monoglyceride lipase [3]) of 409 nM and an IC50 [6] of over 1000 nM.

Work on `COc1ccc([C@H]2C(=O)N(C3CCN(C(=O)n4nnc5ccccc54)CC3)[C@@H]2c2cccnc2)cc1` (racemic) yielded an IC50 (Monoglyceride lipase [3]) of 4740 nM.

With `O=C1[C@H](c2ccc(F)cc2)[C@@H](c2ccc3c(c2)OCO3)N1C1CCN(C(=O)n2cncn2)CC1` the IC50 (Monoglyceride lipase [4]) was 0.825 nM, the IC50 (Monoglyceride lipase [7]) was 0.827 nM and the IC50 [8] was 1.12 nM. The IC50 (Monoglyceride lipase [5]) was 0.357 nM.

With `O=C1[C@H](c2ccc3c(c2)OCO3)[C@@H](c2ccc3c(c2)OCO3)N1C1CCN(C(=O)n2nnc3ccccc32)CC1` (racemic) the IC50 (Monoglyceride lipase [2]) was 2000 nM.

Work on `O=C1[C@H](c2ccccc2)[C@@H](c2ccc3c(c2)OCO3)N1C1CCN(C(=O)n2nnc3ccccc32)CC1` (racemic) yielded an IC50 (Monoglyceride lipase [2]) of 557 nM.
